Measurements published in BindingDB's records for doi:10.1021/jm049620r (University of Florida, 2004).
Bridge positions count the residues as written; N and C are the ends. Peptide text beside a SMILES is read from it.

Molecular target: Melanocyte-stimulating hormone receptor (Mus musculus, UniProt Q01727)
Test: Agonistic activity against mouse Melanocortin 1 Receptor
Method in brief: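 HEK-293 cells stably expressing the receptor (G418 selection), transiently transfected with a CRE/β-galactosidase reporter. Lysates read with ONPG at OD405 and normalized to protein content and forskolin (10^-4 M) response. EC50 from nonlinear least-squares fit, at least three independent experiments.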

Melanocyte-stimulating hormone receptor, sequence (Q01727 whole entry): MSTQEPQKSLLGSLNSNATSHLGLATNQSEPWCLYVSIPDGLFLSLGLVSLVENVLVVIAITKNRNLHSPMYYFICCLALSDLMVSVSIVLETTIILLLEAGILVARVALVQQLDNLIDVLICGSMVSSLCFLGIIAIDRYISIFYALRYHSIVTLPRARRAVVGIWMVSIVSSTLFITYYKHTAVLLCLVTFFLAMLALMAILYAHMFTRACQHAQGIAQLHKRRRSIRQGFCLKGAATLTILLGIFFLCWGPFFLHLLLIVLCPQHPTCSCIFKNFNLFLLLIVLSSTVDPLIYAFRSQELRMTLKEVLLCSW

EC50: 5.12 µM
Compound: C[C@@H]1NC(=O)[C@H](CC(N)=O)NC(=O)[C@H](Cc2ccccc2)NC(=O)[C@H](Cc2ccccc2)NC(=O)[C@H](CCCNC(=N)N)NC(=O)[C@@H](NC(=O)[C@@H](N)Cc2ccc(O)cc2)CSSC[C@@H](C(=O)N[C@@H](Cc2ccc(O)cc2)C(N)=O)NC(=O)[C@H](Cc2ccccc2)NC1=O (H-YCRFFNAFCY-NH2; disulfide 2-9)
